A selection: hits, their analogues and other compounds. The true share with any hit is near 2.1%.
FGF22 binding-1: binders of recombinant human FGF22 by thermal shift. activity (Tm shift, normalised), % at 9.99 µM. actives 1.5% (n = 340,000). SYPRO orange fluorescence; percent of sucrose octasulfate shift, DMSO zero. Q9HCT0. AID 651658;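 active = mean Tm shift, scaled 0 neutral to 100 positive control, at about 1.3% or above, every replicate too, limit read from the data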
ERp5 inh: inhibitors of human ERp5 | Q15084 | ERp5 insulin aggregation, absorbance 650 nm, 90 min | inhibition, % at 9.99 µM | actives 0.05% (n = 350,000) | AID 651711;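 active = mean replicate inhibition above about 25%, with every replicate also reaching it, limit read from the data, passing the limit was not always enough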
Target sequence (Q15084 whole entry, looked up): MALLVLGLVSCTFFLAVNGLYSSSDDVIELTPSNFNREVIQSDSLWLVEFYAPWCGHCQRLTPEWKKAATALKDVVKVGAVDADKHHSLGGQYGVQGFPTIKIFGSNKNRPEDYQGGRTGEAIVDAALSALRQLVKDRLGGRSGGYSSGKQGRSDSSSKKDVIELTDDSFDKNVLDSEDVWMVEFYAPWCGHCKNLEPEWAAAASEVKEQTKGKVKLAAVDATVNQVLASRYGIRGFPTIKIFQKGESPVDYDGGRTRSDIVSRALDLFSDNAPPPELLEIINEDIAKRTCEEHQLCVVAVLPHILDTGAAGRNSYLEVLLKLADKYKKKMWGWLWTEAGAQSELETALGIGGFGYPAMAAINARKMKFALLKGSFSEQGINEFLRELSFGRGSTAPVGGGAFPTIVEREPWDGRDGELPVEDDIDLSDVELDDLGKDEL
AF4-AF9 inh: inhibitors of human MLL-AF4/AF9 interaction; inhibition, % at 10 µM; actives 0.47% (n = 350,000); AlphaScreen, biotin-AF4 peptide binding to FLAG-AF9; AID 651704; P42568;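 active = every replicate reaching a set inhibition limit, whatever the replicate mean, cut at about 25% in these data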;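 note: 0% = plate neutral control median and 100% = total signal loss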
FN deposition inh: fibronectin deposition inhibition; inhibition, % at 12.6 µM; AID 743247; AH1F fibroblasts, Alexa488-fibronectin deposition fluorescence, overnight; actives 0.086% (n = 350,000);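 active = mean inhibition across replicates of 30% or more, regardless of how many single replicates reach that level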;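 note: positive control wells lacked labelled fibronectin entirely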
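Test system: AH1F fibroblast monolayer depositing Alexa488-labelled fibronectin into matrix. Input: 10000 cells per well. Technique: fluorescence, ex 485 nm, em 525 nm. Buffer or medium: DMEM plus 2% serum, read in PBS. Timing: 1 h cell adhesion before compound, then overnight fibronectin incubation. Compound: single dose, pinned. Read-out basis: inhibition from reduced deposited-fibronectin fluorescence.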
ARNT-TACC3 inh: ARNT/TACC3 interaction disruption | Q9Y6A5 | AlphaScreen His-ARNT PAS-B/GST-TACC3 binding, luminescence; TACC3 fragment carries E629A point mutation | inhibition, % at 9.99 µM | actives 0.66% (n = 390,000);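 active = mean inhibition of replicates at least 50% and at least half of replicates each reaching 50%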;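 note: 0% = complete ARNT plus TACC3 wells and 100% = ARNT alone without TACC3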
PDI turbidity: PDI (human) enzyme inhibition | AID 588391 | actives 0.052% (n = 350,000) | PDI insulin aggregation turbidity, A650, 90 min | inhibition, % at 10 µM;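 active = mean inhibition across replicates of 30% or more, whatever share of single replicates reach that level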
AlphaScreen ctr: AlphaScreen artifact in ARNT/TACC3 counter-screen; His-ARNT PASB-GST AlphaScreen artifact counter-screen, luminescence; AID 651705; shares compounds with ARNT-TACC3 inh; actives 50% (n = 1,200); AC50, µM (highest dose often 68 µM), inactives show at the highest dose activity change, negative = signal decrease;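 active = every separate test run was called active for a drop in luminescence, with AC50 within twice the top valid dose, actives reach about 71 µM in these data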
FGF22 binding-2: binders of human FGF22 by thermal shift | recombinant FGF22 thermal shift, SYPRO orange fluorescence | thermal shift activity, °C (ΔTm) at 38 µM | AID 720646 | actives 2% (n = 1,000) | shares compounds with FGF22 binding-1;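 active = fitted rise in melting shift crosses a set limit at or below the top valid dose tested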
TSA no protein: counter-screen for FGF22 binders: compound-only thermal shift, no protein; actives 2% (n = 1,000); AC50, µM (doses to about 38 µM); shares compounds with FGF22 binding-1; AID 743019; compound-only SYPRO orange thermal shift counter-screen;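 active = rising signal whose fitted curve reaches the 0.54 level within the top valid dose, showing a melting point, actives reach about 13 µM in these data; inactive = the rest, including activity in the opposite direction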; note: value is where the raw curve crosses a fixed level and not half-maximal
AlphaScreen intf: counter-screen: AlphaScreen signal interference; shares compounds with AF4-AF9 inh; signal luminescence; AC50, µM (titrated, usually from 12 µM), for the others: at the top dose activity change, negative = inhibition; actives 45% (n = 530); AID 720494; cut-off not given, nearly all actives have AC50 up to about 14 µM
* hit, by the source's call; i = inactive; nt = no result shown; + = active, no number; ! = a repeat was not active; [ ] = remark or other dose.

SMILES | FGF22 binding-1 | ERp5 inh | AF4-AF9 inh | FN deposition inh | ARNT-TACC3 inh | PDI turbidity | AlphaScreen ctr | others
O=C(O)/C=C/C(=O)NCCCc1ccccc1 | 0.6 | -78.5 | -3.7 | -9.5 | -7.0 | 3.7 | nt
O=C(NCCOc1ccccc1Cl)C(=O)NCCOc1ccccc1Cl | 42.5 | -0.6 | -1.1 | -6.3 | 0.7 | -3.4 | nt
COc1cc(NC(=O)C2CCC(CNS(=O)(=O)c3csc(C(N)=O)c3)CC2)cc(OC)c1 (stereo not given) | 1.8* | -4.2 | -1.4 | -9.6 | 4.8 | 1.4 | nt | FGF22 binding-2=-0.306;TSA no protein=i
CCC(=O)N1C[C@@H](O)COC[C@H]2O[C@@H](CC(=O)NCc3cc(F)cc(F)c3)CC[C@@H]21 | -0.1 | -0.5 | -27.5 | 4.6 | -19.9 | nt | nt
S=c1[nH]nc(-c2cc3c(s2)-c2ccccc2CC3)o1 | nt | nt | nt | nt | 69.7* | -3.3 | -21.0%
O=C(C[C@H]1CC[C@H]2[C@@H](COC[C@@H](O)CN2S(=O)(=O)c2ccc(F)cc2)O1)NCC1CCCCC1 | -0.1 | -4.0 | 8.8 | 0.6 | -5.2 | nt | nt
COC(=O)c1ccc(NC(=O)CSc2nc3[nH]ncc3c(=O)[nH]2)cc1 | -0.1 | 0.7 | 0.1 | 0.1 | -15.8 | -4.8 | nt
Oc1c(C(Nc2cccc(C(F)(F)F)c2)c2ccncc2)ccc2cccnc12 (stereo not given) | 0.1 | 2.5 | 33.4* | -5.1 | 53.4* | 2.8 | 4.07µM* | AlphaScreen intf=4.76µM*
O=Cc1cc(OCc2ccccc2)ccc1[B-](F)(F)F | 1.5* | -2.1 | -1.3 | 9.4 | 3.9 | -1.4 | nt | FGF22 binding-2=0.012;TSA no protein=i
O=C(NCCCN1CCOCC1)[C@H]1N[C@H]2c3ccc(C4=CCCC4)c(=O)n3C[C@H]2[C@@H]1CO | 0.1 | -1.9 | 2.3 | nt | -0.5 | nt | nt
Nc1ccc(C(=O)Nc2ccccc2C(=O)O)cc1 | nt | nt | nt | 0.8 | 12.1 | 2.5 | nt
O=C(Cc1ccccc1)N1CC(=O)N2[C@H](C1)[C@@H](c1ccc(C3=CCCC3)cc1)[C@@H]2CO | nt | 2.8 | -3.0 | nt | nt | nt | nt
Cc1cc2ncc(C(=O)Nc3ccccc3)c(C)n2n1 | nt | nt | nt | nt | -3.6 | 2.1 | nt
C[C@@H]1CN([C@H](C)CO)C(=O)Cc2cc(N(C)C)ccc2O[C@H]1CN(C)Cc1ccc(Oc2ccccc2)cc1 | nt | 6.5 | 43.2* | nt | 52.4* | nt | 15.4µM* | AlphaScreen intf=-39.5%
C[C@H](CO)N1C[C@H](C)[C@H](CN(C)Cc2cccnc2)Oc2cc(C#CCN(C)C)ccc2S1(=O)=O | -0.2 | 2.4 | 0.7 | 3.0 | + | nt | -7.2%[42 µM]
N#C/C(=N\Nc1ccc(Cl)cc1)C(N)=S | -0.2 | -3.1 | 4.6 | -10.0 | -0.7 | 2.8 | nt
Cc1ccc(C)c(S(=O)(=O)N2CCN(Cc3ccc(O)c4ncccc34)CC2)c1 | 0.0 | -6.0 | 82.0* | -1.9 | 54.3* | 11.0 | 17.3µM* | AlphaScreen intf=-31.1%
C#CCOCCOCCOCCNc1nc(N2CCN(C(=O)C([C@@H](C)O)n3cc([C@@H](N)CCCCN)nn3)CC2)nc(N2CCN(C(=O)C([C@@H](C)O)n3cc([C@@H](N)CCCCN)nn3)CC2)n1 (stereo not given in full) | 0.3 | -4.5 | 39.0* | -9.0 | 60.0* | -0.4 | 0.4% | AlphaScreen intf=17.3%

Screening results: PubChem BioAssay, Broad Institute
